Records with an inconclusive call do not appear. The source made the active and inactive calls.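 The calls were made as follows: active = every replicate test active, meaning falling signal with half-maximal potency at most ten times the top valid dose; inconclusive = replicate test calls disagree with each other; inactive = every replicate test inactive, including signal rising instead.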
How the values were obtained:
[1] = molecular target: S. pyogenes UMAA2166, streptokinase activity in supernatant, OD405, 6 h; assay: secreted streptokinase activity reduction in group A streptococci – OD405 absorbance, dry powder, set 3, dose response (AID 504351)
How it was run: (§1)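 System – group A Streptococcus (S. pyogenes) cultures, streptokinase from supernatant · Quantity – bacteria seeded at OD600 of 0.015 · Also added – human plasma plasminogen plus chromogenic substrate S2403 in streptokinase test · Incubation – 6 h compound exposure of cultures at 37 °C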

[2] = as above; details: S. pyogenes UMAA2166, streptokinase activity in supernatant, OD405, 6 h; at 50 µM (top of the series)
How it was run: as §1

SMILES	AC50 [1]	activity change, negative = inhibition [2]
CCCOc1ccc(-c2nc(NC)c3ccccc3n2)cc1	31.6 µM	
COc1ccc(Sc2ccc(NC(=O)c3ccccc3Cl)cc2)cc1		inactive
COc1nc(-c2ccc(Cl)cc2)nc2ccccc12		inactive
CCCOc1ccc(-c2nc(N(C)C)c3ccccc3n2)cc1		inactive
COc1ccc(Sc2ccc(NC(=O)c3ccccc3C#N)cc2C#N)cc1		inactive
O=c1[nH]c(-c2cccc(Cl)c2)nc2ccccc12		inactive
COc1ccc(Sc2ccc(N(C(=O)c3ccccc3Cl)C(=O)c3ccccc3Cl)cc2C#N)cc1		inactive
COc1ccc2c(c1)c1cc(OC)ccc1n2C(=O)c1ccc(C)cc1		inactive
CCCOc1ccc(-c2nc(Oc3ccc(F)cc3)c3ccccc3n2)cc1		inactive
Cc1ccc(NC(=O)n2c3ccccc3c3ccccc32)cc1		inactive
O=c1[nH]c(-c2ccc(Cl)cc2)nc2ccccc12		inactive
O=C(c1cscn1)n1c2ccccc2c2ccccc21		inactive
COc1ccc(Sc2ccc(NC(=O)c3ccccc3Cl)cc2C#N)cc1		inactive
COc1ccccc1C(=O)n1c2ccccc2c2ccccc21		inactive
O=c1[nH]c(-c2cccc(F)c2)nc2ccccc12		inactive
CCCOc1ccc(-c2nc3ccccc3c(=O)[nH]2)cc1		inactive
CCCOc1ccc(-c2nc(Oc3ccc(C)cc3)c3ccccc3n2)cc1		inactive
COc1ccc(Sc2ccc(NC(=O)c3ccc(OC)cc3)cc2C#N)cc1		inactive
COc1ccc(S(=O)(=O)c2ccc(NC(=O)c3ccccc3Cl)cc2C#N)cc1		inactive
O=C(c1ccc(N2CCOCC2)cc1)n1c2ccccc2c2ccccc21		inactive

SMILES	AC50 [1]	activity change, negative = inhibition [2]
COc1ccc(Sc2ccc(NC(=O)c3ccccc3OC)cc2C#N)cc1		inactive
Cc1ccc(C(=O)n2c3ccccc3c3ccncc32)cc1	40.9 µM	
CS(=O)(=O)c1ccc(NC(=O)c2ccccc2Cl)cc1		inactive
COc1cccc(-c2nc3ccccc3c(=O)[nH]2)c1		inactive
COc1ccc(C(=O)n2c3ccccc3c3ccccc32)cc1		inactive
COc1nc(-c2cccc(Cl)c2)nc2ccccc12		inactive
COc1cccc(-c2nc(OC)c3ccccc3n2)c1		inactive
COc1ccc(Sc2ccc(N)cc2C#N)cc1		inactive
COc1ccc(Sc2ccc(NC(=O)c3ccc(C)cc3)cc2C#N)cc1		inactive
O=C(Nc1ccc(Sc2ccccc2)cc1)c1ccccc1Cl	44.4 µM	
CCCOc1ccc(-c2nc(OC(C)C)c3ccccc3n2)cc1	37.5 µM	
Cc1ccc(C(=O)n2c3ccccc3c3cccnc32)cc1		inactive
COc1nc(-c2cccc(F)c2)nc2ccccc12		inactive
CCCOc1ccc(-c2nc(OC)c3ccccc3n2)cc1		inactive
Cc1ccc(C(=O)n2c3ccccc3c3ccccc32)cn1		inactive
Cc1ccc(C(=O)n2ncc3ccccc32)cc1		inactive
COc1ccc(Sc2ccc(NCc3ccccc3Cl)cc2C#N)cc1		inactive
CCCOc1ccc(-c2nc(OCCCOC)c3ccccc3n2)cc1		inactive
CC(C)Oc1ccc(-c2nc3ccccc3c(=O)[nH]2)cc1		inactive
